Experimental data reported in ChEMBL document CHEMBL1138784, “Rational design, synthesis, and biological evaluation of bis(pyrimido[5,6,1-de]acridines) and bis(pyrazolo[3,4,5-kl]acridine-5-carboxamides) as new anticancer agents” (J Med Chem, 2004).

Legend:
Nucleic Acid [1] = test: Binding site preference is determined as the ratio of Poly (dA-dT)2 to Poly (dG-dC)2; assay type: nucleic-acid assay
How it was run: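 Ethidium displacement fluorometry at pH 7.0 (10 mM Na2HPO4, 10 mM NaH2PO4, 1 mM EDTA) with 1.26 μM ethidium bromide and 1 μM [poly(dA-dT)]2 or [poly(dG-dC)]2, 20 °C. Ex 546 nm, em 595 nm, drug added serially from a DMSO stock. Preference taken from the [AT]/[GC] ratio of C50 values, counted significant only below 0.7 or above 1.3.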

HT-29 = test: Cytotoxicity is determined as the concentration required to inhibit the growth of human colon adenocarcinoma (HT-29) cell line; assay type: functional, cell-based
[2] = Cytotoxicity against human H460M cancer cell line was determined after 144 hr; assay type: functional, cell-based; conditions: Cancer cell lines
How it was run: (§1)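 MTT colorimetric assay. Cells seeded by growth characteristics and preincubated 24 h, then exposed to drug for 1 h or 144 h at 37 °C, 5% CO2. H460M, MKN45 and PC-3 were grown in RPMI 1640 with 10% FCS. HCT116 was grown in D-MEM with 10% FBS and 2 mM glutamine.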

MKN-45 = test: Cytotoxicity against human MKN45 cancer cell line was determined after 144 hr; assay type: functional, cell-based; conditions: MKN-45, 144 h; how it was run: as §1
HCT-116 = test: Cytotoxicity against human HCT116 cancer cell line was determined after 144 hr; assay type: functional, cell-based; conditions: HCT-116, 144 h; how it was run: as §1
PC-3 = test: Cytotoxicity against human PC3 cancer cell line was determined after 144 hr; assay type: functional, cell-based; conditions: PC-3, 144 h; how it was run: as §1
LoVo = test: Cytotoxicity against human LoVo cancer cell line was determined after 144 hr; assay type: functional, cell-based
How it was run: (§2)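 MTT assay on doxorubicin-sensitive LoVo and resistant LoVo/Dx cells, 24 h preincubation, then 1 h or 144 h drug exposure at 37 °C, 5% CO2. IC50 in nM. Resistance index is IC50 on LoVo/Dx divided by IC50 on LoVo.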

[3] = Cytotoxicity against human LoVo cancer cell line was determined after 1 hr; assay type: cell-based; how it was run: as §2
[4] = Cytotoxicity against human H460M cancer cell line was determined after 1 hr; assay type: cell-based; conditions: Cancer cell lines; how it was run: as §1
[5] = Cytotoxicity against human MKN45 cancer cell line was determined after 1 hr; assay type: cell-based; conditions: Cancer cell lines; how it was run: as §1
[6] = Cytotoxicity against human HCT116 cancer cell line was determined after 1 hr; assay type: cell-based; conditions: HCT-116, 1 h; how it was run: as §1
[7] = Cytotoxicity against human PC3 cancer cell line was determined after 1 hr; assay type: cell-based; conditions: Cancer cell lines; how it was run: as §1
Nucleic Acid [8] = test: Binding site preference is determined as the ratio of AT to GC

SMILES	Binding site preference (Nucleic Acid [1])	IC50 (HT-29) [nM]	also measured
CN(C)CCNc1ccc(C(=O)NCCCN(C)CCCNC(=O)c2ccc(NCCN(C)C)c3c(=O)c4ccccc4[nH]c23)c2[nH]c3ccccc3c(=O)c12	10	57	
CN(C)CCNC(=O)c1ccc2c3c(c4ccccc4nc13)NN2CCN(C)C	3.4		
COc1ccc2c(c1)-c1nn(CCN(C)C)c3ccc(C(=O)NCCN(C)CCNC(=O)c4ccc5c6c(c7cc(OC)ccc7nc46)NN5CCN(C)C)c(c13)N2	2.8	150	
O=C1c2c(O)ccc(O)c2C(=O)c2c(NCCNCCO)ccc(NCCNCCO)c21 [MITOXANTRONE]			IC50 [2]: 0.75 nM; IC50 (MKN-45): 12 nM; IC50 (HCT-116): 5.8 nM; IC50 (PC-3): 7 nM; IC50 (LoVo): 3.3 nM; IC50 [3]: 12 nM; IC50 [4]: 0.85 nM; IC50 [5]: 6.8 nM; IC50 [6]: 110 nM; IC50 [7]: 75 nM
COc1ccc2nc3c(C(=O)NCCN(C)C)ccc(NCCCN(C)CCCNc4ccc(C(=O)NCCN(C)C)c5nc6ccc(OC)cc6c(O)c45)c3c(O)c2c1	1.9	39	
CN(C)CCN1Nc2c3cc(O)ccc3nc3c(C(=O)NCCN(C)CCNC(=O)c4ccc5c6c(c7cc(O)ccc7nc46)NN5CCN(C)C)ccc1c23	2.8	> 10000	
CN(C)CCn1c(=O)c2ccc(NCCCNc3ccc4c(=O)n(CCN(C)C)c(=O)n5c6ccccc6c(=O)c3c45)c3c(=O)c4ccccc4n(c1=O)c23	8.9	390	
COc1ccc2c(c1)-c1nn(CCN(C)C)c3ccc(C(=O)NCCN(C)C)c(c13)N2	1.6		
CN(C)CCNc1ccc(C(=O)NCCCN(C)CCCNC(=O)c2ccc(NCCN(C)C)c3c(O)c4cc(O)ccc4nc23)c2nc3ccc(O)cc3c(O)c12	1.6	800	
CN(C)CCn1c(=O)c2ccc(NCCN(C)CCNc3ccc4c(=O)n(CCN(C)C)c(=O)n5c6ccccc6c(=O)c3c45)c3c(=O)c4ccccc4n(c1=O)c23	4.3	110	
CN(C)CCn1c(=O)c2ccc(NCCN(C)CCNc3ccc4c(=O)n(CCN(C)C)c(=O)n5c6ccc(O)cc6c(=O)c3c45)c3c(=O)c4cc(O)ccc4n(c1=O)c23	9.1	390	
COc1ccc2c(c1)c(=O)c1c(NCCN(C)C)ccc3c(=O)n(CCN(C)C)c(=O)n2c31			Binding site preference (Nucleic Acid [8]): 0.22
COc1ccc2c(c1)c(=O)c1c(NCCN(C)CCNc3ccc4c(=O)n(CCN(C)C)c(=O)n5c6ccc(OC)cc6c(=O)c3c45)ccc3c(=O)n(CCN(C)C)c(=O)n2c31		720	
CN(C)CCNC(=O)c1ccc(NCCCN(C)CCCNc2ccc(C(=O)NCCN(C)C)c3nc4ccc(O)cc4c(O)c23)c2c(O)c3cc(O)ccc3nc12	1.8	6900	
CN(C)CCN1Nc2c3ccccc3nc3c(C(=O)NCCN(C)CCNC(=O)c4ccc5c6c(c7ccccc7nc46)NN5CCN(C)C)ccc1c23	4.3	360	
CN(C)CCNC(=O)c1ccc(NCCCN(C)CCCNc2ccc(C(=O)NCCN(C)C)c3nc4ccc([N+](=O)[O-])cc4c(O)c23)c2c(O)c3cc([N+](=O)[O-])ccc3nc12		< 0.1	
CN(C)CCn1c(=O)c2ccc(NCCCCCCNc3ccc4c(=O)n(CCN(C)C)c(=O)n5c6ccccc6c(=O)c3c45)c3c(=O)c4ccccc4n(c1=O)c23	30	43	
CN(C)CCNc1ccc2c(=O)n(CCN(C)C)c(=O)n3c4ccccc4c(=O)c1c23			Binding site preference (Nucleic Acid [8]): 0.57
CN(C)CCn1c(=O)c2ccc(NCCCCCCCCCCCCNc3ccc4c(=O)n(CCN(C)C)c(=O)n5c6ccccc6c(=O)c3c45)c3c(=O)c4ccccc4n(c1=O)c23	12	3500	
CN(C)CCN1Nc2c3cc(O)ccc3nc3c(C(=O)NCCCN(C)CCCNC(=O)c4ccc5c6c(c7cc(O)ccc7nc46)NN5CCN(C)C)ccc1c23	1.3	780	
COc1cc2c(=O)c3c(NCCCN(C)CCCNc4ccc5c(=O)n(CCN(C)C)c(=O)n6c7cc(OC)c(OC)cc7c(=O)c4c56)ccc4c(=O)n(CCN(C)C)c(=O)n(c2cc1OC)c43	4.6	250	
CN(C)CCNC(=O)c1ccc2c3c(c4cc(O)ccc4nc13)NN2CCN(C)C	5.1		
CN(C)CCNC(=O)c1ccc(NCCCN(C)CCCNc2ccc(C(=O)NCCN(C)C)c3nc4ccccc4c(O)c23)c2c(O)c3ccccc3nc12		0.43	
CN(C)CCNc1ccc2c(=O)n(CCN(C)C)c(=O)n3c4ccc([N+](=O)[O-])cc4c(=O)c1c23			Binding site preference (Nucleic Acid [8]): 0.12
COc1cc2c(=O)c3c(NCCN(C)C)ccc4c(=O)n(CCN(C)C)c(=O)n(c2cc1OC)c43			Binding site preference (Nucleic Acid [8]): 0.12
COc1ccc2nc3c(C(=O)NCCCN(C)CCCNC(=O)c4ccc(NCCN(C)C)c5c(O)c6cc(OC)ccc6nc45)ccc(NCCN(C)C)c3c(O)c2c1	2.5	2	
CN(C)CCNc1ccc2c(=O)n(CCN(C)C)c(=O)n3c4ccc(O)cc4c(=O)c1c23			Binding site preference (Nucleic Acid [8]): 0.25
CN(C)CCn1c(=O)c2ccc(NCCN(C)CCN(C)CCNc3ccc4c(=O)n(CCN(C)C)c(=O)n5c6ccccc6c(=O)c3c45)c3c(=O)c4ccccc4n(c1=O)c23	84	390	
CN(C)CCn1c(=O)c2ccc(NCCCCCCCCNc3ccc4c(=O)n(CCN(C)C)c(=O)n5c6ccccc6c(=O)c3c45)c3c(=O)c4ccccc4n(c1=O)c23	41	360	
